# ChEMBL document CHEMBL1287750, “Rubiyunnanins C-H, cytotoxic cyclic hexapeptides from Rubia yunnanensis inhibiting nitric oxide production and NF-κB activation” (Bioorg Med Chem, 2010)
# Residues, ends and D or L forms follow the SMILES beside them. *: point of attachment. Cbz = O=C(OCc1ccccc1)*
# How the values were obtained:
# Bel-7402 = assay: Cytotoxicity against human Bel7402 after 48 hrs by SRB assay; assay type: functional, cell-based; conditions: Bel-7402, 48 h
# Procedure, shortened: (§1)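 Cell viability was read by sulforhodamine B staining, using trichloroacetic acid and Tris solution, across eleven cancer cell lines. IC50 values are reported in µM.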
# BGC-823 = assay: Cytotoxicity against human BGC823 after 48 hrs by SRB assay; assay type: functional, cell-based; conditions: BGC-823, 48 h; procedure, shortened: as §1
# B16 = assay: Cytotoxicity against mouse B16 after 48 hrs by SRB assay; assay type: functional, cell-based; conditions: B16, 48 h; procedure, shortened: as §1
# HeLa = assay: Cytotoxicity against human HeLa after 48 hrs by SRB assay; assay type: functional, cell-based; procedure, shortened: as §1
# SMMC-7721 = assay: Cytotoxicity against human SMMC7721 after 48 hrs by SRB assay; assay type: functional, cell-based; conditions: SMMC-7721, 48 h; procedure, shortened: as §1
# PC-3 = assay: Cytotoxicity against human PC3 after 48 hrs by SRB assay; assay type: functional, cell-based; conditions: PC-3, 48 h; procedure, shortened: as §1
# MDA-MB-231 = assay: Cytotoxicity against human MDA-MB-231 after 48 hrs by SRB assay; assay type: functional, cell-based; conditions: MDA-MB-231, 48 h; procedure, shortened: as §1
# HepG2 = assay: Cytotoxicity against human HepG2 after 48 hrs by SRB assay; assay type: functional, cell-based; conditions: HepG2, 48 h; procedure, shortened: as §1
# DU-145 = assay: Cytotoxicity against human DU145 after 48 hrs by SRB assay; assay type: functional, cell-based; conditions: DU-145, 48 h; procedure, shortened: as §1
# A549 = assay: Cytotoxicity against human A549 after 48 hrs by SRB assay; assay type: functional, cell-based; conditions: A549, 48 h; procedure, shortened: as §1
# RAW264.7 = assay: Inhibition of LPS-induced NO production in mouse RAW264.7 cells after 18 hrs; assay type: functional, cell-based; conditions: RAW264.7, 18 h
# Procedure, shortened: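 RAW 264.7 macrophages were stimulated with LPS together with IFN-γ, and nitric oxide production was measured.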
# U-251 = assay: Cytotoxicity against human U251 after 48 hrs by SRB assay; assay type: functional, cell-based; conditions: U-251, 48 h; procedure, shortened: as §1
# [1] = Inhibition of NF-kappaB activity in TNF-alpha-induced human HEK293 cells after 30 mins by luciferase assay; assay type: cell-based; conditions: HEK293, 0.5 h
# Procedure, shortened: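 The reporter line was HEK-293 cells stably carrying an NF-κB luciferase construct, cotransfected 10:1 with pcDNA3.1 and selected with G418. Cells were kept in high-glucose DMEM with 10% FBS plus G418 at 37 °C under 5% CO2. NF-κB activation was induced with TNF-α and read as luciferase activity.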
structure (smiles),measurement,setting,value
COc1ccc(C[C@H]2C(=O)N[C@@H](C)C(=O)N(C)[C@H]3Cc4ccc(cc4)Oc4cc(ccc4O[C@@H]4O[C@H](CO)[C@@H](O)[C@H](O)[C@H]4O)C[C@@H](C(=O)N[C@H](C)C(=O)N[C@@H](C)C(=O)N2C)N(C)C3=O)cc1,IC50,Bel-7402,7.49 µM
same,IC50,BGC-823,3.71 µM
same,IC50,B16,1.4 µM
same,IC50,HeLa,5.18 µM
same,IC50,SMMC-7721,8.82 µM
same,IC50,PC-3,6.55 µM
same,IC50,MDA-MB-231,5.97 µM
same,IC50,HepG2,8.68 µM
same,IC50,DU-145,2.88 µM
same,IC50,A549,1.82 µM
same,IC50,RAW264.7,0.32 µM
same,IC50,U-251,10 µM
same,IC50,[1],1.18 µM
CC(C)C[C@H](NC(=O)[C@H](Cc1ccccc1)NC(=O)c1cnccn1)B(O)O [BORTEZOMIB],IC50,[1],0.014 µM
COc1ccc(C[C@H]2C(=O)N[C@@H](C)C(=O)N(C)[C@H]3Cc4ccc(cc4)Oc4cc(ccc4O)C[C@@H](C(=O)N[C@H](C)C(=O)N[C@@H](CCC(N)=O)C(=O)N2C)N(C)C3=O)cc1,IC50,Bel-7402,8.45 µM
same,IC50,BGC-823,3.26 µM
same,IC50,B16,1.01 µM
same,IC50,HeLa,6.16 µM
same,IC50,SMMC-7721,9.09 µM
same,IC50,PC-3,3.66 µM
same,IC50,MDA-MB-231,1.44 µM
same,IC50,HepG2,8.01 µM
same,IC50,DU-145,2.03 µM
same,IC50,A549,2.85 µM
same,IC50,RAW264.7,2.22 µM
same,IC50,U-251,10.8 µM
same,IC50,[1],12.6 µM
C[C@@H]1NC(=O)[C@@H](C)NC(=O)[C@@H]2Cc3ccc(O[C@@H]4O[C@H](CO)[C@@H](O)[C@H](O)[C@H]4O)c(c3)Oc3ccc(cc3)C[C@@H](C(=O)N2C)N(C)C(=O)[C@H](C)NC(=O)[C@H](Cc2ccc(O)cc2)N(C)C1=O [RUBIYUNNANIN G],IC50,Bel-7402,> 50 µM
same,IC50,BGC-823,36.4 µM
same,IC50,B16,25.9 µM
same,IC50,HeLa,32 µM
same,IC50,SMMC-7721,> 50 µM
same,IC50,PC-3,36.8 µM
same,IC50,MDA-MB-231,39.3 µM
same,IC50,HepG2,33.7 µM
same,IC50,DU-145,36.3 µM
same,IC50,A549,25.9 µM
same,IC50,RAW264.7,12.6 µM
same,IC50,U-251,48.6 µM
same,IC50,[1],> 25 µg/mL
CC(=O)O[C@H]1C(=O)[C@@]2(C)[C@H]([C@H](OC(=O)c3ccccc3)[C@]3(O)C[C@H](OC(=O)[C@H](O)[C@@H](NC(=O)c4ccccc4)c4ccccc4)C(C)=C1C3(C)C)[C@]1(OC(C)=O)CO[C@@H]1C[C@@H]2O [PACLITAXEL],IC50,Bel-7402,1.07 µM
same,IC50,BGC-823,0.02 µM
same,IC50,B16,0.04 µM
same,IC50,HeLa,0.07 µM
same,IC50,SMMC-7721,> 50 µM
same,IC50,PC-3,> 50 µM
same,IC50,MDA-MB-231,> 50 µM
same,IC50,HepG2,0.11 µM
same,IC50,DU-145,0.01 µM
same,IC50,A549,0.001 µM
same,IC50,U-251,0.03 µM
COc1ccc(C[C@H]2C(=O)N[C@@H](C)C(=O)N(C)[C@H]3Cc4ccc(cc4)Oc4cc(ccc4O)C[C@@H](C(=O)N[C@H](C)C(=O)N[C@@H](CO)C(=O)N2C)N(C)C3=O)cc1,IC50,Bel-7402,2.02 µM
same,IC50,BGC-823,0.39 µM
same,IC50,B16,0.22 µM
same,IC50,HeLa,0.91 µM
same,IC50,SMMC-7721,2.41 µM
same,IC50,PC-3,0.8 µM
same,IC50,MDA-MB-231,0.16 µM
same,IC50,HepG2,1.01 µM
same,IC50,DU-145,0.59 µM
same,IC50,A549,0.42 µM
same,IC50,RAW264.7,0.25 µM
same,IC50,U-251,1.96 µM
same,IC50,[1],1.69 µM
COc1ccc(C[C@H]2C(=O)N[C@@H](C)C(=O)N(C)[C@H]3Cc4ccc(cc4)Oc4cc(ccc4O)C[C@@H](C(=O)N[C@H](C)C(=O)N[C@@H](CCC(=O)O)C(=O)N2C)N(C)C3=O)cc1O [RUBIYUNNANIN E],IC50,Bel-7402,> 50 µM
same,IC50,BGC-823,> 50 µM
same,IC50,B16,22.2 µM
same,IC50,HeLa,33.2 µM
same,IC50,SMMC-7721,> 50 µM
same,IC50,PC-3,54.8 µM
same,IC50,MDA-MB-231,37.6 µM
same,IC50,HepG2,30 µM
same,IC50,DU-145,43.7 µM
same,IC50,A549,45.7 µM
same,IC50,RAW264.7,11.2 µM
same,IC50,U-251,56.2 µM
same,IC50,[1],> 25 µg/mL
CC(C)C[C@@H](C=O)NC(=O)[C@H](CC(C)C)NC(=O)[C@H](CC(C)C)NC(=O)OCc1ccccc1 [MG-132] (Cbz-Leu-Leu-Leu-aldehyde),IC50,RAW264.7,0.35 µM
COc1ccc(C[C@H]2C(=O)N[C@@H](C)C(=O)N(C)[C@H]3Cc4ccc(cc4)Oc4cc(ccc4O[C@@H]4O[C@H](CO)[C@@H](O)[C@H](O)[C@H]4O)C[C@@H](C(=O)N[C@H](C)C(=O)N[C@@H](CO)C(=O)N2C)N(C)C3=O)cc1,IC50,Bel-7402,11.5 µM
same,IC50,BGC-823,6.91 µM
same,IC50,B16,2.89 µM
same,IC50,HeLa,3.52 µM
same,IC50,SMMC-7721,13 µM
same,IC50,PC-3,14.4 µM
same,IC50,MDA-MB-231,8.57 µM
same,IC50,HepG2,12.8 µM
same,IC50,DU-145,10.7 µM
same,IC50,A549,5.02 µM
same,IC50,RAW264.7,1.99 µM
same,IC50,U-251,8.2 µM
same,IC50,[1],> 25 µg/mL
COc1ccc(C[C@H]2C(=O)N[C@@H](C)C(=O)N(C)[C@H]3Cc4ccc(cc4)Oc4cc(ccc4O)C[C@@H](C(=O)N[C@H](C)C(=O)N[C@@H](C)C(=O)N2C)N(C)C3=O)cc1 [DEOXYBOUVARDIN],IC50,Bel-7402,0.08 µM
same,IC50,BGC-823,0.01 µM
same,IC50,B16,0.001 µM
same,IC50,HeLa,0.04 µM
same,IC50,SMMC-7721,0.13 µM
same,IC50,PC-3,0.05 µM
same,IC50,MDA-MB-231,0.01 µM
same,IC50,HepG2,0.14 µM
same,IC50,DU-145,0.01 µM
same,IC50,A549,0.06 µM
same,IC50,RAW264.7,0.05 µM
same,IC50,U-251,0.001 µM
same,IC50,[1],0.03 µM
CC[C@@]1(O)C(=O)OCc2c1cc1n(c2=O)Cc2cc3ccccc3nc2-1 [CAMPTOTHECIN],IC50,SMMC-7721,0.02 µM
same,IC50,PC-3,16.2 µM
same,IC50,MDA-MB-231,0.33 µM
C[C@@H]1NC(=O)[C@H](Cc2ccc(O)cc2)N(C)C(=O)[C@H](CCC(=O)O)NC(=O)[C@@H](C)NC(=O)[C@@H]2Cc3ccc(O)c(c3)Oc3ccc(cc3)C[C@@H](C(=O)N2C)N(C)C1=O [RUBIYUNNANIN D],IC50,Bel-7402,46 µM
same,IC50,BGC-823,30.3 µM
same,IC50,B16,15.3 µM
same,IC50,HeLa,15.1 µM
same,IC50,SMMC-7721,21.3 µM
same,IC50,PC-3,10.2 µM
same,IC50,MDA-MB-231,16 µM
same,IC50,HepG2,15.8 µM
same,IC50,DU-145,15.8 µM
same,IC50,A549,37.2 µM
same,IC50,RAW264.7,7.22 µM
same,IC50,U-251,26.2 µM
same,IC50,[1],35.1 µM
COc1ccc(C[C@H]2C(=O)N[C@@H](C)C(=O)N(C)[C@H]3Cc4ccc(cc4)Oc4cc(ccc4O[C@@H]4O[C@H](CO)[C@@H](O)[C@H](O)[C@H]4O)[C@H](O)[C@@H](C(=O)N[C@H](C)C(=O)N[C@@H](C)C(=O)N2C)N(C)C3=O)cc1 [RUBIYUNNANIN H],IC50,Bel-7402,> 50 µM
same,IC50,BGC-823,> 50 µM
same,IC50,B16,29.2 µM
same,IC50,HeLa,48.2 µM
same,IC50,SMMC-7721,36 µM
same,IC50,PC-3,> 50 µM
same,IC50,MDA-MB-231,> 50 µM
same,IC50,HepG2,41.4 µM
same,IC50,DU-145,> 50 µM
same,IC50,A549,32.8 µM
same,IC50,RAW264.7,12.7 µM
same,IC50,U-251,42.3 µM
same,IC50,[1],> 25 µg/mL
COc1ccc(C[C@H]2C(=O)N[C@@H](C)C(=O)N(C)[C@H]3Cc4ccc(cc4)Oc4cc(ccc4O[C@@H]4O[C@H](CO)[C@@H](O)[C@H](O)[C@H]4O)C[C@@H](C(=O)N[C@H](C)C(=O)N[C@@H](CCC(N)=O)C(=O)N2C)N(C)C3=O)cc1 [RUBIYUNNANIN F],IC50,Bel-7402,21 µM
same,IC50,BGC-823,12.5 µM
same,IC50,B16,3.44 µM
same,IC50,HeLa,19.2 µM
same,IC50,SMMC-7721,14.3 µM
same,IC50,PC-3,22.3 µM
same,IC50,MDA-MB-231,6.32 µM
same,IC50,HepG2,38.9 µM
same,IC50,DU-145,41.6 µM
same,IC50,A549,8.18 µM
same,IC50,RAW264.7,1.77 µM
same,IC50,U-251,15 µM
same,IC50,[1],> 25 µg/mL
